Assay outcomes: PubChem, several laboratories
NPY-Y1 antag = NPY-Y1 receptor antagonists, primary screen, cell-based; actives 1% (n = 200,000); AID 1040, 2008; HEK293-CNG Y1 cells, membrane potential fluorescence; NPY at EC95, then isoproterenol; inhibition, % at 3.6 µM;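 active = inhibition above the campaign mean inhibition of all tested compounds plus 3 SD, cut at about 20% in these data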;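 also: 0% = DMSO wells given NPY plus isoproterenol and 100% = isoproterenol alone without NPY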
Target sequence (P25929 whole entry, looked up): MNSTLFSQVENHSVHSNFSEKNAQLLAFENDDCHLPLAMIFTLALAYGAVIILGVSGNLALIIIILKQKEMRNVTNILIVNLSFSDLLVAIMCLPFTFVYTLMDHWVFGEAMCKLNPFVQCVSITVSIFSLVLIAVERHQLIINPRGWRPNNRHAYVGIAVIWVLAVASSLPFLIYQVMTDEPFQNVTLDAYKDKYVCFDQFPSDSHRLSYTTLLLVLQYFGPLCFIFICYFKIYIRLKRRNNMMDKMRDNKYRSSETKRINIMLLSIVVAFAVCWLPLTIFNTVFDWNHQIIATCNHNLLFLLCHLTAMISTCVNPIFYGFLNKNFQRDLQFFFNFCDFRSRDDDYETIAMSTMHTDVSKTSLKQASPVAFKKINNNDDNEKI
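Assay system: HEK293 cells with Y1 receptor plus CNG channel | Probe or stimulus: NPY (25 nM), isoproterenol (1 µM), Ro 20-1724 (25 µM) | Timing: Compound incubation 1 h at room temperature, readout 45 min post-stimulation | Measured by: Membrane-potential fluorescent dye readout | Benchmarks: High control isoproterenol alone, low control NPY with isoproterenol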
NPY2 pot ag = NPY-Y2 potentiators or agonists, primary screen, cell-based; Neuropeptide Y receptor type 2 (Homo sapiens), P49146; cells expressing NPY-Y2, potentiator/agonist read-out; activation, % at 3.6 µM; actives 0.45% (n = 220,000); AID 1359, 2008; in the data active = activation above about 27%;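 also: cells stimulated with NPY near EC25 plus isoproterenol at EC100; 0% = vehicle plus submaximal agonist and 100% = vehicle plus saturating agonist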
NPY-Y1 PAM-ag = NPY-Y1 receptor potentiators or agonists, primary screen, cell-based. Neuropeptide Y receptor type 1 (Homo sapiens), P25929. NPY-Y1 expressing cells, potentiator/agonist activation. actives 0.37% (n = 220,000). activation, % at 3.6 µM. AID 1304, 2008; in the data active = activation above about 33%, passing the limit was not always enough;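 also: cells stimulated with NPY at EC10 then isoproterenol at EC100; 0% = low agonist plus stimulus and 100% = saturating agonist plus stimulus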
NPY-Y2 antag = NPY-Y2 receptor antagonists, primary screen, cell-based | inhibition, % at 2.7 µM | actives 0.99% (n = 140,000) | Neuropeptide Y receptor type 2 (Homo sapiens), P49146 | NPY-Y2 expressing cells, antagonist mode; in the data active = inhibition above about 17%;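 also: 0% = vehicle with agonist challenge and 100% = reference antagonist with challenge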
RAM inhibit = inhibitors of the yeast RAM network, primary screen, dse1pr::URA3 reporter, 5-FOA selection; S. cerevisiae dse1pr::URA3 reporter, 5-FOA growth OD615, 2 d; analog-sensitive cbk1-as2 kinase mutant strain; inhibition, % at 50 µM; actives 1.8% (n = 190,000); AID 868, 2007;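 active = inhibition above a set limit, 3 SD over mean compound inhibition, cut at about 8.4% in these data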;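 also: 0% = DMSO-only wells with no growth and 100% = 10 µM 1-NA-PP1 full growth; inhibition rescues growth on 5-FOA so higher OD means more RAM inhibition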
WT yeast gro inh = growth inhibition of WT strain, primary screen, mitochondrial fusion inhibitor project, WT and mutant strains, chemical genetic. mitochondrial fusion phenotypic screen. inhibition, % at 10 µM. actives 2.1% (n = 190,000); in the data active = inhibition above about 58%; tested in S. cerevisiae
RAM efflux-def = 5-FOA growth of efflux-deficient control yeast, dose response, counter-screen for RAM network inhibitor project, S. cerevisiae, OD615. shares compounds with RAM inhibit. S. cerevisiae efflux-deficient reporter strain, 5-FOA growth OD615, 2 days. max inhibition, %. 1,200 tested, under 10 active. AID 1305, 2008; call rule not given here;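 also: plate controls were vehicle for no effect and reference inhibitor for full effect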
Numbers without * were called inactive; x = no result shown. Only some compounds are listed: those with a hit (about 4.9% of all), similar ones and a draw of the others.

SMILES | NPY-Y1 antag | NPY2 pot ag | NPY-Y1 PAM-ag | NPY-Y2 antag | RAM inhibit | WT yeast gro inh | RAM efflux-def
O=C(COC(=O)c1ccc2c(=O)n3c(nc2c1)CCC3)Nc1ccc(OC(F)F)cc1 | 6 | -10 | -2 | x | 13* | 2 | 2
COc1cccc(/C=C/C(=O)OCC(=O)Nc2ccccc2Sc2ccccc2)c1 | 14 | -26 | -63 | 14 | 24* | 28 | 6
O=C1SCC(c2ccc(Cl)cc2Cl)=NN1Cc1nnc(-c2ccccc2)o1 | 4 | -11 | -23 | 4 | 5 | 19 | x
Cn1c(SCc2c(F)cccc2Cl)nnc1-c1cccs1 | 13 | 8 | 3 | 5 | -1 | 16 | x
COC(=O)c1cc(=O)n(Cc2ccc(F)cc2)c(=NCc2ccc(F)cc2)s1 | 0 | 2 | -1 | x | 14* | 8 | 3
O=C(CC(c1ccccc1)c1ccccc1O)N1CCCC1 (configuration not stated) | -2 | 0 | -13 | 2 | 1 | 8 | x
CCN1CCc2c(sc(NC(=S)NC(=O)c3ccco3)c2C(N)=O)C1 | x | 6 | -10 | x | x | x | x
CC(C)Oc1cccc(C(=O)NC(=S)Nc2cccc(C(F)(F)F)c2)c1 | 6 | -19 | -26 | 2 | 12* | 28 | 2
Fc1ccc(CSc2nnc(Cc3sc(-c4ccccc4)nc3-c3ccccc3)o2)cc1 | 4 | 6 | -2 | -1 | 22* | 3 | 2
CCS(=O)(=O)c1ccc2c(c1)NC(=O)C(CCO)O2 (configuration not stated) | -3 | 3 | -10 | x | 1 | 2 | x
COc1ccc(CN2CCN(C(=O)c3ccco3)CC2)cc1OC | 4 | 10 | 21 | x | 1 | -9 | x
CCOC(=O)c1cccc(NC(=O)CSc2nnc(COc3ccccc3)n2CC)c1 | 7 | -8 | -11 | 1 | 14* | -1 | 3
CC(C)(C)OC(=O)N1CC(O)CC1C(=O)OCC(=O)c1ccccc1 (configuration not stated) | -5 | 7 | -13 | -1 | 2 | -19 | x
CCOC(=O)c1[nH]c2ccccc2c1CCCN1C(=O)c2ccccc2C1=O | 8 | -10 | 5 | 3 | 5 | 15 | x
Cc1sc2ncnc(Sc3ccccc3C(=O)Nc3ccc(Br)cc3)c2c1C | 1 | -7 | -32 | 5 | 2 | 28 | x
CCOc1ccc(S(=O)(=O)N(C)c2ccc(OCC(=O)NCc3cccnc3)cc2)cc1 | 1 | -8 | 3 | x | -1 | -4 | x
COc1cccc(N/C(SCc2cccc([N+](=O)[O-])c2)=C(/C#N)C(=O)NCc2cccs2)c1 | 1 | 17 | 6 | 1 | 17* | 13 | 4
CSc1nnc(Cn2c(=O)sc3ccccc32)n1-c1ccccc1 | 2 | 1 | -15 | 3 | 0 | 14 | x
CCN(CC)S(=O)(=O)c1cccc(-c2nnc(SCCCC(=O)c3ccccc3)o2)c1 | 2 | -12 | -25 | 9 | 12* | -9 | 3
CC1=C(C(=O)OCc2ccccc2)C(/C=C/c2ccccc2)N2C(=O)CCSC2=N1 (configuration not stated) | 9 | -6 | 8 | 4 | 4 | 33 | x
COC(=O)/C(=C1/Oc2ccc(C(C)(C)C)cc2S1)C(F)(F)F | 0 | -8 | 5 | 4 | 3 | -20 | x
CCOc1ccccc1NC(=O)c1ccccc1-c1nc(-c2ccccc2)no1 | 25* | -40 | -80 | 18* | 12* | 40 | 6
COc1ccc(C(=O)Nc2cc(C)on2)cc1[N+](=O)[O-] | 0 | 2 | 11 | x | 1 | -7 | x
CC(=O)Nc1nc(-c2ccc3c(c2)CCN3S(C)(=O)=O)cs1 | 5 | 10 | -9 | x | 1 | -3 | x
COc1ccc(CCNC(=O)c2ccc(-c3ccc([N+](=O)[O-])cc3Cl)o2)cc1 | 14 | -18 | -25 | 14 | 13* | 20 | 3
COc1cc(/C=C(\C#N)c2ccccn2)ccc1OCc1ccc(Cl)cc1 | 2 | -3 | -15 | 3 | 12* | 4 | 3
